From ChEMBL document CHEMBL1123522, “Angiotensin converting enzyme inhibitors as antihypertensive agents: 1-[(2-mercaptocycloalkyl)carbonyl]-L-prolines” (J Med Chem, 1986)
pIC50: −log10 of the molar value.

What was measured:
[1] = target: T1, Angiotensin-converting enzyme (Rattus norvegicus, UniProt P47820); test: Inhibitory activity against Angiotensin I converting enzyme
T1 sequence (P47820 whole entry): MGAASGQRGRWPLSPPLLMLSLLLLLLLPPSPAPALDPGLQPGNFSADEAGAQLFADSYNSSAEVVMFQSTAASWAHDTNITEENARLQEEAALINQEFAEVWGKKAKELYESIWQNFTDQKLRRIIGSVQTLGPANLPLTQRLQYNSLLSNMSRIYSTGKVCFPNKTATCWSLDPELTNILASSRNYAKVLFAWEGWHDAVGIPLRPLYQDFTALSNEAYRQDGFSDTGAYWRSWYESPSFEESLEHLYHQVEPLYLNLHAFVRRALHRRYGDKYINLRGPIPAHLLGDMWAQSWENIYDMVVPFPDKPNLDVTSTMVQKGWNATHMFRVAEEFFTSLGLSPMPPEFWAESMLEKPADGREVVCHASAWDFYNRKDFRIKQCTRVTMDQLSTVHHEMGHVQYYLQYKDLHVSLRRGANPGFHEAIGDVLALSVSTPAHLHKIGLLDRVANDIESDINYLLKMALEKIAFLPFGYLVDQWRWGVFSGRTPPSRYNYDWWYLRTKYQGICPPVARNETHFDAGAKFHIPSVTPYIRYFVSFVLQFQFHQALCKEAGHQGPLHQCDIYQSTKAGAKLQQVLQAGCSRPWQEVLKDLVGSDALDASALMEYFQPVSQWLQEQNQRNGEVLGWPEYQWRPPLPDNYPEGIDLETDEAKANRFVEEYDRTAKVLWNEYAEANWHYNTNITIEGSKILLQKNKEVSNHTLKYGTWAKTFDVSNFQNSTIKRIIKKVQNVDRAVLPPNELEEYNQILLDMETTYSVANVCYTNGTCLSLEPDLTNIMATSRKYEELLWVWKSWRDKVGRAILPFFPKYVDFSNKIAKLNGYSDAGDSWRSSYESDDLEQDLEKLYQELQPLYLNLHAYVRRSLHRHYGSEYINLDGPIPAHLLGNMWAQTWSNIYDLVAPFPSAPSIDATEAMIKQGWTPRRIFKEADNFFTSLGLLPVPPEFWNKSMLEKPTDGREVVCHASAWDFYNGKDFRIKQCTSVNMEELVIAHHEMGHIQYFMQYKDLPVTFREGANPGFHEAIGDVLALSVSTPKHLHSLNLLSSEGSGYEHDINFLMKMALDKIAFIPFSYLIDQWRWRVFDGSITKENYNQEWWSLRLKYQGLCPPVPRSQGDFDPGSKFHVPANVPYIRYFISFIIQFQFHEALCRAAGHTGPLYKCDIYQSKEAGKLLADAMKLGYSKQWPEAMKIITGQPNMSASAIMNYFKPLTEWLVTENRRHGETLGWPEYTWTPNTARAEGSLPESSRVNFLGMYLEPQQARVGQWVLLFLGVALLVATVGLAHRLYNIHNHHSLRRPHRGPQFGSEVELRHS

Canis familiaris [2] = test: Compound was evaluated for antihypertensive activity in conscious renal hypertensive dogs at a 10 mg/kg dose given orally; type: functional, Canis lupus familiaris; conditions: route oral
Summary of the method: (§1)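 Conscious mongrel dogs made hypertensive by bilateral renal artery constriction (Goldblatt). Drug given by gavage in gelatine capsules; systolic pressure fall vs 0 time, observed up to 7 h; Dunnett's t test.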

Canis familiaris [3] = test: Compound was evaluated for antihypertensive activity in conscious renal hypertensive dogs at a 30 mg/kg dose given orally; type: functional, Canis lupus familiaris; conditions: route oral; summary of the method: as §1
[4] = target: T2, Angiotensin-converting enzyme (Rattus norvegicus) (UniProt P47820); test: Compound was evaluated for ACE inhibitory activity in conscious normotensive rats at a dose 10 mg/kg given intravenously by determining percent reduction in Angiotensin I converting enzyme response; type: organism-based; set-up: dose 10 mg/kg
T2 sequence (whole entry): T1 sequence (P47820 whole entry)

[5] = target: T2, Angiotensin-converting enzyme (Rattus norvegicus); test: Compound was evaluated for ACE inhibitory activity in conscious normotensive rats at a dose 1 mg/kg given intravenously by determining percent reduction in Angiotensin I converting enzyme response; type: organism-based; set-up: dose 1 mg/kg
[6] = target: T2, Angiotensin-converting enzyme (Rattus norvegicus); test: Compound was evaluated for ACE inhibitory activity in conscious normotensive rats at a dose 10 mg/kg given intravenously by determining percent reduction in Angiotensin I converting enzyme; type: organism-based; set-up: dose 10 mg/kg

O=C(O)[C@@H]1CCCN1C(=O)[C@H]1CC[C@@H]1S
pIC50 [1]: 4.90

C[C@H](CS)C(=O)N1CCC[C@H]1C(=O)O [CAPTOPRIL]
SBP decrease (Canis familiaris [2]): -15% | SBP decrease (Canis familiaris [3]): -19%

CC(C)(C)OC(=O)[C@@H]1CCCN1C(=O)[C@H]1CCC[C@@H]1SC(=O)c1ccccc1
pIC50 [1]: 3.60

O=C(O)[C@@H]1CCCN1C(=O)[C@@H]1CCC[C@@H]1S
Change in ACE response [4]: -41% | Reduction [5]: -22% | pIC50 [1]: 4.71 | SBP decrease (Canis familiaris [3]): <10%

CC(C)(C)OC(=O)[C@@H]1CCCN1C(=O)[C@@H]1CCC(C)(C)[C@@H]1SC(=O)c1ccccc1
pIC50 [1]: 3.60

CC(C)(C)OC(=O)[C@@H]1CCCN1C(=O)[C@@H]1CCC[C@@H]1SC(=O)c1ccccc1
pIC50 [1]: 3.60

O=C(O)[C@@H]1CCCN1C(=O)C1CCCCC1S (some centres not stated)
pIC50 [1]: 4.95

O=C(O)[C@@H]1CCCN1C(=O)C1CCCC1S (some centres not stated)
pIC50 [1]: 5.79

O=C(S[C@H]1CCC[C@@H]1C(=O)N1CCC[C@H]1C(=O)O)c1ccccc1
pIC50 [1]: 3.84

CC1(C)CC[C@@H](C(=O)N2CCC[C@H]2C(=O)O)[C@@H]1S
pIC50 [1]: 3.67

O=C(S[C@@H]1CCC[C@H]1C(=O)N1CCC[C@H]1C(=O)O)c1ccccc1
Change in ACE response [4]: -80% | SBP decrease (Canis familiaris [2]): -15% | pIC50 [1]: 6.24 | SBP decrease (Canis familiaris [3]): -18%

CC(C)(C)OC(=O)[C@@H]1CCCN1C(=O)[C@H]1CCC[C@H]1SC(=O)c1ccccc1
pIC50 [1]: 3.91

CC(C)(C)OC(=O)[C@@H]1CCCN1C(=O)[C@H]1CCC(C)(C)[C@@H]1SC(=O)c1ccccc1
pIC50 [1]: 3.60

CC1(C)CC[C@H](C(=O)N2CCC[C@H]2C(=O)O)[C@H]1SC(=O)c1ccccc1
pIC50 [1]: 3.60

O=C(O)[C@@H]1CCCN1C(=O)[C@H]1CCC[C@H]1S
pIC50 [1]: 3.69

CC1(C)CC[C@H](C(=O)N2CCC[C@H]2C(=O)O)[C@H]1S
pIC50 [1]: 3.60

CC1(C)CC[C@@H](C(=O)N2CCC[C@H]2C(=O)O)[C@H]1SC(=O)c1ccccc1
pIC50 [1]: 3.60

CC(C)(C)OC(=O)[C@@H]1CCCN1C(=O)[C@@H]1CCC[C@H]1SC(=O)c1ccccc1
pIC50 [1]: 3.60

O=C(O)[C@@H]1CCCN1C(=O)[C@H]1CCC[C@@H]1S
pIC50 [1]: 4.47

O=C(S[C@H]1CCC[C@H]1C(=O)N1CCC[C@H]1C(=O)O)c1ccccc1
pIC50 [1]: 3.84

O=C(S[C@H]1CC[C@@H]1C(=O)N1CCC[C@H]1C(=O)O)c1ccccc1
Change in ACE response [4]: -30% | Reduction [5]: -18% | SBP decrease (Canis familiaris [2]): <10% | pIC50 [1]: 3.60 | SBP decrease (Canis familiaris [3]): -19%

O=C(O)[C@@H]1CCCN1C(=O)[C@@H]1CCC[C@H]1S
Change in ACE response [4]: -75% | Reduction [5]: -42% | SBP decrease (Canis familiaris [2]): -18% | pIC50 [1]: 5.95 | SBP decrease (Canis familiaris [3]): -21%

O=C(S[C@@H]1CC[C@H]1C(=O)N1CCC[C@H]1C(=O)O)c1ccccc1
Reduction [5]: -45% | Reduction [6]: -60% | SBP decrease (Canis familiaris [2]): -15% | pIC50 [1]: 5.26 | SBP decrease (Canis familiaris [3]): -17%

O=C(O)[C@@H]1CCCN1C(=O)[C@@H]1CC[C@H]1S
pIC50 [1]: 5.90 | SBP decrease (Canis familiaris [3]): <10%

O=C(S[C@@H]1CCC[C@@H]1C(=O)N1CCC[C@H]1C(=O)O)c1ccccc1
pIC50 [1]: 3.60

CC(C)(C)OC(=O)[C@@H]1CCCN1C(=O)[C@H]1CC[C@@H]1SC(=O)c1ccccc1
pIC50 [1]: 3.60

CC(C)(C)OC(=O)[C@@H]1CCCN1C(=O)[C@@H]1CC[C@H]1SC(=O)c1ccccc1
pIC50 [1]: 3.60
